Experimental findings from ChEMBL document CHEMBL5252546, “Salutaxel, a Conjugate of Docetaxel and a Muramyl Dipeptide (MDP) Analogue, Acts as Multifunctional Prodrug That Inhibits Tumor Growth and Metastasis” (J Med Chem, 2018) are described below.

A word on the Tmax: it is the time at which the peak concentration occurs. Broadly, the IC50 is the concentration that gives 50% inhibition. Low readings indicate higher potency, high ones lower potency. Broadly, the MRT inf is a mean duration of stay, worked out from the concentration-time curve. By Cmax is commonly meant the peak of the concentration-time curve. For orientation: inhibition in vivo means the change of the read-out against control, counted positive when it falls. One may read the AUC(0-t) as the area under the concentration-time curve up to a stated or last time point. A low value points to less exposure. For orientation: AUC(0-inf) means total exposure, with the tail of the curve extrapolated. Low readings indicate less exposure, high ones more exposure. As usually defined, the MTD is the highest dose tested that stayed within the study's limit of toxicity.

The subject of data set [1] is 4T1. In words: Antitumor activity against mouse 4T1 cells implanted in BALB/c mouse assessed as decrease in serum MMP9 level at 5.7 mg/kg,iv administrated once per week for 4 weeks by ELISA. In kind it is functional, organism-based. A general note: ELISA stands for enzyme-linked immunosorbent assay.
A short description of data set [2]: Toxicity in BALB/c mouse xenografted with human A549/Taxol cells assessed as body weight loss at 5.7 mg/kg,iv administrated once per week for 3 weeks. In kind it is organism-based, A549/TR. Conditions: in vivo, 504 h. In a few lines:
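Nude BALB/c nu/nu mice received subcutaneous human tumour cells into the right flank. Dosing started at mean tumour volume of 100–120 mm3, iv once weekly for 3 weeks; the taxane arm was an equimolar control. Body weight and overt side effects were monitored. Mean ± SEM, n = 8.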
(In general: Xenograft models place foreign cells or tissue in a host animal.)

Data set [3] is described as follows: Tmax in mouse tumor implanted with mouse 4T1 cells at 5.7 mg/kg,iv measured upto 72 hrs. The class given is ADME, organism-based, Neoplasm.
In data set [4] the test system is 4T1. In words: Antitumor activity against mouse 4T1 cells implanted in BALB/c mouse assessed as increase in tumor NOD1 expression level at 5.7 mg/kg,iv administrated once per week for 4 weeks by western blot assay. The class given is functional, organism-based. In a few lines: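 Tumour-bearing BALB/c mice (4T1 cells into mammary fat pad) given iv saline vehicle or test agents once weekly for 4 weeks. Tumours excised and probed by western blot for MMP9, MMP2 and NOD1, β-actin as loading control. Bands averaged over five mice per group; representative of two independent experiments.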
(In general: Immunoblotting shows a protein as a band on a membrane.)

Data set [5] concerns 4T1. In words: Antitumor activity against mouse 4T1 cells implanted in BALB/c mouse assessed as decrease in spleen MMP2 expression level at 5.7 mg/kg,iv administrated once per week for 4 weeks by western blot assay. In kind it is functional, organism-based. A digest of the protocol:
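4T1 cells injected into mammary fat pads of BALB/c mice. Saline vehicle or test article given iv once weekly for 4 weeks. Spleen, lung and tumor lysates immunoblotted for MMP2/MMP9 with β-actin as loading control. Bands averaged over five mice per group, representative of two independent experiments.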

In another data set the test system is NCI-H460. Put plainly: Antiproliferative activity against human NCI-H460 cells assessed inhibition of cell growth incubated for 72 hrs by SRB assay. The class given is functional, cell-based. Conditions: NCI-H460, 72 h.
Data set [6] in a line: MRT (0 to infinity) in Beagle dog at 1 mg/kg,iv measured upto 24 hrs. The class given is ADME, organism-based, Canis lupus familiaris. To be noted: in vivo.
Data set [7] in a line: Cmax in Beagle dog at 4 mg/kg,iv measured upto 24 hrs. In kind it is ADME, organism-based, Canis lupus familiaris. On the set-up: dose 4 mg/kg, time < 24 hrs, route iv. To be noted: in vivo. A digest of the protocol: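 Beagle dogs were given a single iv infusion at 1, 2 or 4 mg/kg. Plasma parent drug and released docetaxel were followed over time. Cmax, Tmax, AUC, MRT, t1/2, CL and Vss were reported by sex and for all dogs combined.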

Data set [8] can be described thus: Toxicity in BALB/c mouse xenografted with human MDA-MB-231 cells assessed as body weight loss at 10 mg/kg,iv administrated once per week for 3 weeks. In kind it is organism-based. Conditions: in vivo, 504 h.
The nature of data set [9]: Drug metabolism in rat plasma assessed as metabolite MDA-205 formation at 4 mg/kg,iv measured after 24 hrs. To be noted: in vivo. The class given is ADME, organism-based.
Data set [10] in a line: Stability in dog plasma assessed as compound remaining at 40 uM incubated for 6 hrs. In kind it is ADME, cell-free, Canis lupus familiaris.
The nature of data set [11]: MRT (0 to infinity) in rat at 8 mg/kg,iv measured upto 24 hrs. The class given is ADME, organism-based. Conditions: in vivo.
Data set [12] in a line: Volume of distribution at steady state in female rat at 8 mg/kg,iv measured upto 24 hrs. To be noted: in vivo, read-out: Vdss. In kind it is ADME, organism-based.
Data set [13] deals with 4T1. Put plainly: Antitumor activity against mouse 4T1 cells implanted in BALB/c mouse assessed as decrease in serum S100A9 level at 20 mg/kg,iv administrated once per week for 4 weeks by ELISA. In kind it is functional, organism-based. In a few lines:
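4T1 fat-pad model in BALB/c mice, iv 5–20 mg/kg once weekly for 4 weeks, with vehicle and naive groups; serum MMP9, TIMP-1, IL-6 and S100A9 measured by mouse ELISA kits.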

The next data set addresses Cytochrome P450 3A4 (Homo sapiens, UniProt P08684). In words: Inhibition of CYP3A4 in human liver microsomes using probe substrate at 0.1 to 100 uM in presence of NADPH. In kind it is ADME, Microsome. Conditions: dose 0.1-100 µM.
The subject of data set [14] is 4T1. In words: Antitumor activity against mouse 4T1 cells xenografted with BALB/c mouse assessed as inhibition of tumor growth at 10 mg/kg,iv administrated once per week for 4 weeks. In kind it is functional. To be noted: 4T1, 672 h. In a few lines:
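4T1 cells injected into the mammary fat pad of BALB/c mice; iv saline vehicle or 5, 10 or 20 mg/kg once weekly for 4 weeks; body weight, tumour volume, tumour weight, lung metastatic nodule count and metastasis score recorded; n = 10, mean ± SEM, ANOVA and Student's t test.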

The test system of a further data set is KM12. In words: Antiproliferative activity against human KM12 cells assessed inhibition of cell growth incubated for 72 hrs by SRB assay. The class given is functional, cell-based. To be noted: KM12, 72 h.
A short description of data set [15]: Tmax in female Beagle dog at 1 mg/kg,iv measured upto 24 hrs. The class given is ADME, organism-based, Canis lupus familiaris. Conditions: in vivo.
Data set [16] in a line: AUC (0-t) in Beagle dog at 4 mg/kg,iv measured upto 24 hrs. In kind it is ADME, organism-based, Canis lupus familiaris. Set-up: dose 4 mg/kg, time < 24 hrs, route iv. To be noted: in vivo. In a few lines: (§1)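 Single iv dose: rats 2, 4 or 8 mg/kg by intravenous injection; Beagle dogs 1, 2 or 4 mg/kg by intravenous infusion. Plasma concentration–time data were analysed by sex and pooled. Reported parameters: Cmax, Tmax, AUC0−t, AUC0−∞, MRT0−∞, t1/2, CL, Vss, given as mean ± SD.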

Data set [17] can be described thus: MRT (0 to infinity) in male rat at 4 mg/kg,iv measured upto 24 hrs. The class given is ADME, organism-based. To be noted: in vivo.
The nature of data set [18]: AUC (0-infinity) in male Beagle dog at 4 mg/kg,iv measured upto 24 hrs. The class given is ADME, organism-based, Canis lupus familiaris. On the set-up: dose 4 mg/kg, time < 24 hrs, route iv. Conditions: in vivo. A digest of the protocol: as §1
The nature of data set [19]: Acute toxicity in Sprague-Dawley rat assessed as maximum tolerated dose at iv administration. Conditions: in vivo. In kind it is organism-based. A digest of the protocol: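 Acute toxicity after a single intravenous administration. […] In dogs, an approximate lethal dose range was determined.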
The nature of data set [20]: Tmax in female Beagle dog at 4 mg/kg,iv measured upto 24 hrs. In kind it is ADME, organism-based, Canis lupus familiaris. To be noted: in vivo.
The test system of the next data set is SF-295. Put plainly: Antiproliferative activity against human SF-295 cells assessed inhibition of cell growth incubated for 72 hrs by SRB assay. In kind it is functional, cell-based. Conditions: SF-295, 72 h.
Data set [21] deals with 4T1. In words: Antitumor activity against mouse 4T1 cells implanted in BALB/c mouse assessed as decrease in lung MMP9 expression level at 5 to 20 mg/kg,iv administrated once per week for 4 weeks by western blot assay. In kind it is functional, organism-based. Conditions: dose 5-20 mg/kg. A digest of the protocol:
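4T1 fat-pad model in BALB/c mice, iv once weekly for 4 weeks; MMP9, MMP2 and NOD1 in spleen, lung and tumour by western blot, β-actin loading control; bands averaged over five mice per group, representative of two independent experiments.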

Data set [22] has as its system 4T1. Put plainly: Synergistic antitumor activity against mouse 4T1 cells xenografted with BALB/c mouse assessed as decrease in lung metastasis at 10 mg/kg,iv administrated in combination with doxorubicin once per week for 4 weeks. The class given is functional, organism-based.
Data set [23] is described as follows: AUC (0-t) in rat at 8 mg/kg,iv measured upto 24 hrs. In kind it is ADME, organism-based. Set-up: dose 8 mg/kg, time < 24 hrs, route iv. To be noted: in vivo. In a few lines:
as §1

A short description of data set [24]: Tmax in mouse tumor implanted with mouse 4T1 cells at 10 mg/kg,iv measured upto 72 hrs. In kind it is ADME, organism-based, Neoplasm.
A short description of data set [25]: Cmax in mouse tumor implanted with mouse 4T1 cells at 10 mg/kg,iv measured upto 72 hrs. In kind it is ADME, organism-based, Neoplasm. Set-up: time < 72 hrs, dose 10 mg/kg, route iv. In a few lines: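 BALB/c mice carried 4T1 cells implanted in the mammary fat pad and received a single iv dose of 10 mg/kg. Parent drug and released docetaxel were assayed in plasma and tumor tissue up to 72 h. Parameters came from noncompartmental analysis, n = 6, mean ± SD.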

Data set [26] is described as follows: AUC (0-t) in male rat at 4 mg/kg,iv measured upto 24 hrs. In kind it is ADME, organism-based. On the set-up: time < 24 hrs, dose 4 mg/kg, route iv. Conditions: in vivo. A digest of the protocol: as §1
The test system of data set [27] is 4T1. Put plainly: Synergistic antitumor activity against mouse 4T1 cells xenografted with BALB/c mouse assessed as decrease in tumor volume at 10 mg/kg,iv administrated in combination with doxorubicin once per week for 4 weeks. In kind it is functional, organism-based.

The source made the active and inactive calls. No cut-off for these calls is given here.

Cytochrome P450 3A4, sequence (P08684 whole entry): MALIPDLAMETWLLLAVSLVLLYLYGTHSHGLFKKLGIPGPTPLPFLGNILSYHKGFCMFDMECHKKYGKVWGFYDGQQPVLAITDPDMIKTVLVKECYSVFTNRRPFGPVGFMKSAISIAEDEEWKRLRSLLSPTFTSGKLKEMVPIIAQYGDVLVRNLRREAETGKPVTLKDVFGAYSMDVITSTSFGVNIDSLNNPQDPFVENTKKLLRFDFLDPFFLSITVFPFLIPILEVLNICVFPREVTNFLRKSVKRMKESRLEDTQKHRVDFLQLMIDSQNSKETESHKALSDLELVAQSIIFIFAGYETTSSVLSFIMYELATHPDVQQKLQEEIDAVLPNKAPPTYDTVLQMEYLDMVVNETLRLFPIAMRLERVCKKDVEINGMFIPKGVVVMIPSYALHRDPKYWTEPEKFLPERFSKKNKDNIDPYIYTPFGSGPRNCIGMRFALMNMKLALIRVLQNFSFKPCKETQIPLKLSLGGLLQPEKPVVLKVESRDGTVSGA

`CC(=O)O[C@@]12CO[C@@H]1C[C@H](O)[C@@]1(C)C(=O)[C@H](O)C3=C(C)[C@@H](OC(=O)[C@H](O)[C@@H](NC(=O)OC(C)(C)C)c4ccccc4)C[C@@](O)([C@@H](OC(=O)c4ccccc4)[C@H]21)C3(C)C` [DOCETAXEL ANHYDROUS]: the result in the data set with 4T1 [1] was Active. In addition, the Activity result in [2] is recorded as “Non-Toxic”. The Tmax in data set [3] is 30 min. The result in the data set on 4T1 [4] and in the data set on 4T1 [5] was inactive.
`CC(=O)O[C@@]12CO[C@@H]1C[C@H](O)[C@@]1(C)C(=O)[C@H](O)C3=C(C)[C@@H](OC(=O)[C@H](OC(=O)CCC(=O)NCCCC[C@H](NC(=O)CC[C@@H](NC(=O)[C@H](C)NC(=O)/C=C/c4ccc(F)cc4Cl)C(N)=O)C(=O)O)[C@@H](NC(=O)OC(C)(C)C)c4ccccc4)C[C@@](O)([C@@H](OC(=O)c4ccccc4)[C@H]21)C3(C)C`: the IC50 with NCI-H460, in the data set on KM12 and in the data set on SF-295 was 16.3 nM each time. Besides, the values for the MRT inf in data set [6], in data set [11] and in data set [17] were 15.2 min, 33.1 min and 22.5 min, respectively. In addition, the Cmax is 30100 ng/mL in [7] and 140 nM in [25]. Also, the Activity result in data set [8] is reported as “Non-Toxic”. The Drug metabolism result in [9] is listed as “Metabolite_Detected”. In addition, the Stability entry in [10] is recorded as “Stable”. Further, in data set [12], the Vd stood at 0.095 L/kg. Besides, the outcome with 4T1 [13], in the data set with 4T1 [21], with 4T1 [22] and in the data set on 4T1 [27] was Active. Besides, the “inhibition (INH)” value on Cytochrome P450 3A4 is recorded as “Not Active”. The inhibition in vivo at 10 mg/kg with 4T1 [14] was determined as 37%. For the same compound, the figures for the Tmax in data set [15], in data set [20] and in data set [24] were 30 min, 30 min and 15 min, respectively. Also, the values for the AUC(0-t) at 24 h in data set [16], in data set [23] and in data set [26] were 17200 ng·h/mL, 45800 ng·h/mL and 20700 ng·h/mL, respectively. In addition, the AUC(0-inf) in data set [18] came out at 15300 ng·h/mL. In [19], the MTD stood at 9.4 mg/kg.
